Here are results for 24 compounds from PubChem BioAssay.

Experiment [1] in a line: PERK-eIF2a-CHOP pathway stimulators, retested – cell-based, CHO-CHOP luciferase reporter, single concentration, confirmation (AID 463112; in the data active = activation above about 33%;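 also: 0% = DMSO wells and 100% = tunicamycin 10 µg/mL wells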). As to conditions: CHO-CHOP cells, CHOP-luciferase reporter luminescence; at 10 µM; stronger effect = higher value; percent of tunicamycin response, DMSO as zero. An outline of the steps: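 Material: CHOP-luciferase reporter CHO cells; controls: tunicamycin 10 µg/mL as high control, DMSO alone as low control; signal: luciferase luminescence measured with Steady-Glo reagent; timing: overnight cell seeding before dosing, 6 h compound exposure at 37 °C; doses: 10 µM single point, 0.5% DMSO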
A general note: Reporter assays use an easily measured gene product as a stand-in for the process of interest.

Experiment [2] in a line: HIF-2a driven luciferase blockers, single dose – luminescence, 786-0 RCC cells, confirmation (AID 651580;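 active = mean inhibition across four replicates of at least 40 percent at the single tested concentration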). As to conditions: HIF-2a luciferase reporter luminescence, overnight, at 18.8 µM, stronger effect = higher value.
A short description of experiment [3]: HIF-1a luciferase reporter signal reduction – MiaPaCa-2 cells, single concentration, counter-screen for HIF-2a inhibitor project, confirmation (AID 651589;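 active = mean inhibition of the reporter signal across four replicates at the single tested dose of 50% or more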). The conditions noted are these: MiaPaCa-2 HIF-1a luciferase reporter, desferoxamine, overnight; at 18.8 µM; stronger effect = higher value.
Experiment [4] concerns the target Sentrin-specific protease 8 (Homo sapiens) (UniProt Q96LD8). The experiment in a line: human SENP8 peptidase blockers, hit retest – biochemical, luminescence, single concentration, confirmation (AID 488912;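 active = mean inhibition across replicates above about 50%, limit read from the data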). As to conditions: Recombinant SENP8, Z-RLRGG-aminoluciferin luminescence, 60 min; at 12.5 µM; stronger effect = higher value.
The target in experiment [5] is Sentrin-specific protease 6 (Homo sapiens) (UniProt Q9GZR1). The experiment can be described thus: inhibition of human SENP6 catalytic domain – biochemical, luminescence, single concentration, confirmation (AID 488915). As to conditions: recombinant SENP6, Z-RLRGG-aminoluciferin luminescence; at 12.5 µM; stronger effect = higher value.
The target of experiment [6] is Sentrin-specific protease 7 (Homo sapiens) (UniProt Q9BQF6). The experiment in a line: human SENP7 peptidase blockers, hit retest – biochemical, luminescence, single concentration, confirmation (AID 488917). The conditions noted are these: recombinant SENP7, Z-RLRGG-aminoluciferin luminescence, 40 min; at 12.5 µM; stronger effect = higher value.
In a further experiment the target is Caspase-3 (Homo sapiens) (UniProt P42574). The experiment in a line: human caspase-3 activity blockade, out-of-family – biochemical, single concentration, selectivity assay for SENP inhibitor project, confirmation (AID 488918;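 active = mean inhibition above about 50%, limit read from the data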;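 also: plate controls were enzyme with DMSO for no effect and wells without caspase-3 for full effect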). The conditions noted are these: purified caspase-3, Z-DEVD-aminoluciferin luminescence, 60 min; at 12.5 µM; stronger effect = higher value.
Experiment [7] in a line: Ultra-Glo luciferase signal interference – biochemical, single concentration, SENP8 reaction pre-completed, artefact control for SENP inhibitor project, confirmation (AID 488919;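 active = mean inhibition above about 50% when retested at one dose, limit read from the data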;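 also: plate controls were DMSO wells with completed reaction for no effect and substrate without enzyme for full effect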). As to conditions: Pre-incubated SENP8/Z-RLRGG-aminoluciferin, luciferase luminescence interference; at 12.5 µM; stronger effect = higher value.
Experiment [8] concerns the target Tumor necrosis factor receptor superfamily member 10B (Homo sapiens) (UniProt O14763). The experiment can be described thus: viability loss of caspase-8 NB7 cells with TRAIL – with/without TRAIL, luminescence panel, confirmation (AID 651596; in the data active = activity above about 50%). As to conditions: NB7 neuroblastoma + caspase-8, TRAIL sensitization, NB7 Caspase-8, with TRAIL, mean of runs, at 10 µM, stronger effect = higher value.

Assay in experiment [9]: as above
As to conditions: NB7 neuroblastoma + caspase-8, without TRAIL, NB7 Caspase-8, without TRAIL, mean of runs, at 10 µM.

The list shows a part of the results. Active and inactive are the calls of the source.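 The calls were made as follows, unless noted: active = mean inhibition above about 50% in the one-dose retest (limit read from the data); inactive = the rest.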

Sequence of Sentrin-specific protease 7 (Homo sapiens) (Q9BQF6 706-1050 limits assumed): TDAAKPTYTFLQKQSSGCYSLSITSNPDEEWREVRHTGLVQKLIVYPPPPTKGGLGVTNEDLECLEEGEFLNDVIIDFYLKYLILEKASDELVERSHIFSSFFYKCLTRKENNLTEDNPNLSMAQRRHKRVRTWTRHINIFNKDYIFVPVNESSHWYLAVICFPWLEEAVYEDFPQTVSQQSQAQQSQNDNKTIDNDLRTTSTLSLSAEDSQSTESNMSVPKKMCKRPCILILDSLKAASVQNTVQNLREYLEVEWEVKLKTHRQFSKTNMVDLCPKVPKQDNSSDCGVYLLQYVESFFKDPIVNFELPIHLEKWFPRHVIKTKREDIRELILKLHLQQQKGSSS
Sequence of Sentrin-specific protease 8 (Homo sapiens) (Q96LD8 whole entry, looked up, the tested form may be a part): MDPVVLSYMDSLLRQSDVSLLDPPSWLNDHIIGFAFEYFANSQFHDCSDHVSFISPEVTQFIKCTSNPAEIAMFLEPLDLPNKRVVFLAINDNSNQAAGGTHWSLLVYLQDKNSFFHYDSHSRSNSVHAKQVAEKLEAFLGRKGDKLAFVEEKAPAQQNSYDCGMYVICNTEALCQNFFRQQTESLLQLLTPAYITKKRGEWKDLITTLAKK
Sequence of Caspase-3 (Homo sapiens) (P42574 28-227 limits assumed): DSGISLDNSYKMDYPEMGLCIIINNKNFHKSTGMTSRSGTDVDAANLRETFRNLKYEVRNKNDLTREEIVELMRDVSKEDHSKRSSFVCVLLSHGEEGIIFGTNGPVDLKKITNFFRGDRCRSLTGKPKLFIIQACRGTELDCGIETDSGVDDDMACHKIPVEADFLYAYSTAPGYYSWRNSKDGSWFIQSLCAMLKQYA
Sequence of Sentrin-specific protease 6 (Homo sapiens) (Q9GZR1 628-1112 limits assumed): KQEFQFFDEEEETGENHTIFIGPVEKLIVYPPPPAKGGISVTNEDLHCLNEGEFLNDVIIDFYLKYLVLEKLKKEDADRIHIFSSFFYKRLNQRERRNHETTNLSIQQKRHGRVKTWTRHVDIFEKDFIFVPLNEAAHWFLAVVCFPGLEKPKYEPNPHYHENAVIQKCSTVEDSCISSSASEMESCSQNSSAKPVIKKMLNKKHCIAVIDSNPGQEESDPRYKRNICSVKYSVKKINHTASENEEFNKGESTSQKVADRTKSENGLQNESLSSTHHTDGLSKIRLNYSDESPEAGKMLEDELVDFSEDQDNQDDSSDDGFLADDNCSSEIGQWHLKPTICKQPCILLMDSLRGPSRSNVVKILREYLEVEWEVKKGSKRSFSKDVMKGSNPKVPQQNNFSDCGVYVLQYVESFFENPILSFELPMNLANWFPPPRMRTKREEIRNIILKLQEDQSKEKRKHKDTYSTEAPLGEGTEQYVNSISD
Sequence of Tumor necrosis factor receptor superfamily member 10B (Homo sapiens) (O14763 whole entry, looked up): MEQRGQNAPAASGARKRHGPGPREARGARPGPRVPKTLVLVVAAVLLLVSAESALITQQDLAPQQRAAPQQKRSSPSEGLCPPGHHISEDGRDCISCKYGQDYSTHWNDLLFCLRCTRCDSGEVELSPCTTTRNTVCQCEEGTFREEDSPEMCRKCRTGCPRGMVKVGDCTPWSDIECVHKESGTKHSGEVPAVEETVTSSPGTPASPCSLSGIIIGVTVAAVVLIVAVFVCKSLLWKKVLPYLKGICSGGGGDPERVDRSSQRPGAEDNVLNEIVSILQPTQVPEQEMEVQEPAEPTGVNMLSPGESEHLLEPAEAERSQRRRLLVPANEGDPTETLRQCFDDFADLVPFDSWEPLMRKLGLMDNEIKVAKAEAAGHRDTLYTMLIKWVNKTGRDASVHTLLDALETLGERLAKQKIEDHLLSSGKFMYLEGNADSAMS

As to `Cc1cc(C)nc(S/C=C/C(=O)c2ccccc2)n1`, in experiment [1], the activation is 83.4% (active). Further, the inhibition was 58.6% (active) in [2] and 98.9% (active) in experiment [3].
On to `Cc1cccc(NS(=O)(=O)c2cccc(C(=O)NNC(=O)c3ccccc3O)c2)c1`, for which the inhibition in experiment [4] is 26.9% (inactive); in [5] it was 54.5% (active); in experiment [6], 75.5% (active); with Caspase-3 (Homo sapiens), 56.8% (active); in experiment [7], 49.9% (inactive).
In the case of `CN(CCO)c1ccc(/C=N/Nc2nncc3ccccc23)cc1`, the inhibition was 98.7% (active) in experiment [4]; 99.7% (active) in experiment [5]; 103% (active) in [6]; 98.7% (active) with Caspase-3 (Homo sapiens); 93.4% (active) in [7].
`COc1ccc(NC(=O)Nc2cccc3cccnc23)cc1`: the inhibition in [4] was 86.4% (active); in [5] it was 85.6% (active); in [6], 97.2% (active); with Caspase-3 (Homo sapiens), 70.7% (active); in [7] it was 78.5% (active).
Turning to `CC(=O)Oc1ccc2c(=O)oc(-c3ccc([N+](=O)[O-])cc3)nc2c1`, the inhibition in experiment [4] was -6.1% (inactive); in experiment [5], -1.5% (inactive); in experiment [6], -2.9% (inactive); with Caspase-3 (Homo sapiens) it was -2.9% (inactive); in experiment [7], -4.7% (inactive).
On to `Clc1ccc(Nc2ccc3ccccc3n2)cc1`, for which the inhibition in [4] was 87.7% (active); in experiment [5], 88.2% (active); in experiment [6], 97.8% (active); with Caspase-3 (Homo sapiens) it was 48.8% (inactive); in experiment [7] it was 71.2% (active).
The matching figures for `CN(CC(=O)Nc1ccc(Cl)cc1)C(=O)CNC(=O)c1ccc2ccccc2c1`: 15.1% (inactive), 12.3% (inactive), 66.3% (active), 21.6% (inactive) and 1.1% (inactive).
The matching figures for `O=C(Nc1ccncc1)c1cc2ccccc2o1`: 49.1% (inactive), 44% (inactive), 76.1% (active), 75.6% (active) and 49.3% (inactive).
In the case of `O=C(/C(=C/c1cccc(Cl)c1)c1nc2ccccc2[nH]1)c1ccccc1`, the activation in experiment [1] is 115% (active). Also, the inhibition in [2] is 26.3% (inactive); in [3], 105% (active).
On to `CC1=NN(C(N)=S)C(=O)C1N=Nc1cc(Cl)ccc1Cl` (configuration not stated), for which the inhibition is -5.4% (inactive) in experiment [4]; -1.7% (inactive) in experiment [5]; 1.9% (inactive) in experiment [6]; -1.2% (inactive) with Caspase-3 (Homo sapiens); 1.2% (inactive) in experiment [7].
As to `COc1cccc(C(=O)Nc2ccc(NC(=O)c3ccco3)cn2)c1`, the inhibition is 53.1% (active) in experiment [4]; 51% (active) in [5]; 82.4% (active) in experiment [6]; 76.1% (active) with Caspase-3 (Homo sapiens); 62.4% (active) in experiment [7].
The matching figures for `COc1ccc(-n2ncc3c(SCC(=O)NNC(C)=O)ncnc32)cc1`: 11.5% (inactive), 48.8% (inactive), 11.2% (inactive), 51.3% (active) and 5.9% (inactive).
As for `Nc1[nH][nH]c(=O)c1N=Nc1ccc2c(c1)OCO2`, the inhibition in [4] is 41.3% (inactive); in [5], 39.2% (inactive); in [6] it was 67.3% (active); in the experiment with Caspase-3 (Homo sapiens) it was 74% (active); in [7], 12% (inactive).
Regarding `O=C(Nc1ccccc1Cl)Nc1cccc2cccnc12`, the inhibition in experiment [4] was 35.6% (inactive); in experiment [5], 37.2% (inactive); in experiment [6], 75.2% (active); with Caspase-3 (Homo sapiens), 25.9% (inactive); in experiment [7], 32.6% (inactive).
The matching figures for `C/C(=N\NC(=O)c1ccc(C)cc1)C1C(=O)c2ccccc2C1=O`: 92.6% (active), 93.5% (active), 100% (active), 92.7% (active) and 94.1% (active).
The matching figures for `CC(=O)Nc1ccc(/C=N/NC(=O)c2cccs2)cc1`: 31.2% (inactive), 34% (inactive), 78.5% (active), 82.4% (active) and 58.1% (active).
As to `O=C(Nc1nnc(SCc2ccccc2)s1)c1ccco1`, the inhibition in [4] is 6.7% (inactive); in experiment [5] it was 40.5% (inactive); in experiment [6], 23.6% (inactive); with Caspase-3 (Homo sapiens) it was 61.1% (active); in experiment [7], 13.1% (inactive).
`O=c1c2c(nc3n1CCCCC3)sc1c(O)cccc12`: the inhibition in [4] is 53.6% (active); in experiment [5], 49.2% (inactive); in experiment [6], 75.5% (active); with Caspase-3 (Homo sapiens) it was 59.4% (active); in experiment [7], 61.9% (active).
Consider `O=C(Nc1ccc(OC(F)(F)F)cc1)c1ccc2c(c1)no[n+]2[O-]`, for which, in experiment [1], the activation was 24.4% (inactive). Moreover, the activity in experiment [8] was determined as 90%; in experiment [9] it was 96.8%.
For the compound `CCOC(=O)c1c(NC(=O)CCl)sc(C(=O)N(CC)CC)c1C`, in [1], the activation is 27% (inactive). Besides, the activity in experiment [8] worked out at 95.3%; in experiment [9], 93.8%.
For the compound `O=C(Nc1ccccc1)c1ccc2c(c1)OCO2`, the inhibition in experiment [4] was 10.6% (inactive); in experiment [5], 74.3% (active); in [6], 93.9% (active); with Caspase-3 (Homo sapiens), 88.9% (active); in [7], 54.8% (active).
The matching figures for `O=C(N/N=C/c1cccnc1)c1cc2ccccc2cc1O`: 25.3% (inactive), 22.6% (inactive), 72.3% (active), 61.6% (active) and 53.8% (active).
In the case of `Brc1ccc(-c2nnc(-c3ccccc3)o2)o1`, the inhibition in experiment [4] is 25.1% (inactive); in experiment [5] it was 50.8% (active); in experiment [6], 80.1% (active); with Caspase-3 (Homo sapiens), 62.9% (active); in experiment [7], 19.1% (inactive).
Consider `O=C(Nc1cccnc1Cl)c1cc(-c2ccccc2O)on1`, for which the inhibition in experiment [4] is 8.6% (inactive); in experiment [5], 17.8% (inactive); in experiment [6] it was 16.2% (inactive); with Caspase-3 (Homo sapiens) it was 8% (inactive); in experiment [7], 1.6% (inactive).

The inhibition is the drop in the measured response relative to a control, in per cent.
